Results reported in ChEMBL document CHEMBL1121967 (J Med Chem, 1982).
“And” between values parts separate entries of the source, which are not always exact repeats. Identical values can stand only once. The source made the active and inactive calls. The calls are words filed in the database; no cut-off is given here. Residues, ends and D or L forms follow the SMILES beside them.

Experiments:
Format in all cases: functional
[1] = species on record: Cavia porcellus; test: Negative log of the concentration producing 50% of the maximum effect was measured in guinea pig ileum; conditions: for Kb: Cavia porcellus, Ileum, read-out: pA2 (converted)
How it was run: (§1)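 Isolated helical strips of rabbit mesenteric vein, longitudinal strips of guinea pig ileum, or helical strips of guinea pig trachea, held in 10-mL baths of Krebs' solution at 37 °C gassed with 95% O2/5% CO2. Isometric tension recorded. Cumulative agonist concentrations 10⁻¹⁰ to 10⁻⁵ M. pD2 is -log concentration giving 50% of the compound's own maximum. Intrinsic activity is a fraction of SP's, and affinity is relative to SP. Values come from 10-12 determinations.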

[2] = species on record: Cavia porcellus; test: Negative log of the concentration producing 50% of the maximum effect was measured in guinea pig ileum as pA2-pA10
[3] = species on record: Oryctolagus cuniculus; test: The intrinsic activity was measured in Rabbit mesenteric vein; conditions: for Kb: read-out: pA2 (converted); how it was run: as §1
[4] = species on record: Oryctolagus cuniculus; test: Relative affinity was determined with substance P(SP) in Rabbit mesenteric vein; how it was run: as §1
[5] = species on record: Oryctolagus cuniculus; test: Negative log of the concentration producing 50% of the maximum effect was measured in Rabbit mesenteric vein; how it was run: as §1
[6] = species on record: Cavia porcellus; test: Concentration producing 50% of the maximum effect was tested in guinea pig ileum; inactive; how it was run: as §1
[7] = species on record: Cavia porcellus; test: Concentration producing 50% of the maximum effect was tested in guinea pig trachea; inactive; how it was run: as §1
[8] = species on record: Oryctolagus cuniculus; test: Concentration producing 50% of the maximum effect was tested in Rabbit mesenteric vein; how it was run: as §1
[9] = species on record: Cavia porcellus; test: Relative affinity was determined with substance P(SP) in guinea pig ileum; how it was run: as §1
[10] = species on record: Cavia porcellus; test: The intrinsic activity was measured in guinea pig trachea; how it was run: as §1
[11] = species on record: Cavia porcellus; test: Concentration producing 50% of the maximum effect was tested in guinea pig ileum; conditions: read-out: ED50 (the source's name); how it was run: as §1
[12] = species on record: Cavia porcellus; test: Concentration producing 50% of the maximum effect was tested in guinea pig trachea; conditions: read-out: ED50 (the source's name); how it was run: as §1
[13] = species on record: Cavia porcellus; test: Negative log of the concentration producing 50% of the maximum effect was measured in guinea pig trachea; how it was run: as §1
[14] = species on record: Cavia porcellus; test: The intrinsic activity was measured in guinea pig ileum; how it was run: as §1
[15] = species on record: Cavia porcellus; test: Relative affinity was determined with substance P(SP) in guinea pig trachea; how it was run: as §1
[16] = species on record: Oryctolagus cuniculus; test: Negative log of the concentration producing 50% of the maximum effect was measured in Rabbit mesenteric vein as pA2-pA10

Row | SMILES | EC50 [11] | EC50 [12] | pA2 minus pA10 difference [2] | RA [4] | ED50 [8] | pD2 [5] | RA [9] | pD2 [1] | pD2 [13] | Intrinsic actvity [14] | RA [15] | other results
1 | CSCC[C@H](NC(=O)[C@H](CC(C)C)NC(=O)[C@H](Cc1c[nH]c2ccccc12)NC(=O)[C@H](Cc1ccccc1)NC(=O)[C@H](Cc1ccccc1)NC(=O)[C@H](CCC(N)=O)NC(=O)[C@H](CCC(N)=O)NC(=O)[C@@H]1CCCN1C(=O)[C@H](CCCCN)NC(=O)[C@@H]1CCCN1C(=O)[C@@H](N)CCCN=C(N)N)C(N)=O |  |  | 0.45 |  |  |  |  |  |  |  |  | Kb [1]: 21.4 µM
2 | CSCC[C@H](NC(=O)[C@H](CC(C)C)NC(=O)[C@H](Cc1c[nH]c2ccccc12)NC(=O)[C@H](Cc1ccccc1)NC(=O)[C@H](Cc1c[nH]c2ccccc12)NC(=O)[C@H](CCC(N)=O)NC(=O)[C@H](CCC(N)=O)NC(=O)[C@@H]1CCCN1)C(N)=O (H-PQQWFWLM-NH2) |  |  | 1 and 1.01 | <0.1 |  |  |  |  |  |  |  | Kb [3]: 2.24 µM; pA2-pA10 [5]: 1; ED50 [6]: inactive; pA2 [1]: 5.65 and 5.96; ED50 [7]: inactive
3 | CSCC[C@H](NC(=O)[C@H](CC(C)C)NC(=O)CNC(=O)[C@H](Cc1ccccc1)NC(=O)[C@H](Cc1ccccc1)NC(=O)[C@@H](N)CCC(N)=O)C(N)=O (H-QFFGLM-NH2) | 0.0012 µM | 0.034 µM |  | 33 | 0.08 µM | 7.1 | 146 | 8.91 | 7.46 | 1 | 507 | Activity [3]: 1; Intrinsic actvity [10]: 1.25
4 | CSCC[C@H](NC(=O)[C@H](Cc1c[nH]c2ccccc12)NC(=O)CNC(=O)[C@H](Cc1ccccc1)NC(=O)[C@H](Cc1ccccc1)NC(=O)[C@@H](N)CCCN=C(N)N)C(N)=O (H-RFFGWM-NH2) |  |  | 0.82 | <0.1 |  |  |  |  |  |  |  | Kb [3]: 11 µM; ED50 [6]: inactive; Kb [1]: 9.77 µM; Activity [16]: 0.69; ED50 [7]: inactive

The next lines start with results.

Row | EC50 [11] | EC50 [12] | SMILES | pA2 minus pA10 difference [2] | RA [4] | ED50 [8] | pD2 [5] | RA [9] | pD2 [1] | pD2 [13] | Intrinsic actvity [14] | RA [15] | other results
5 | 1.3 µM | 0.86 µM | CSCC[C@H](NC(=O)[C@H](CC(C)C)NC(=O)[C@H](Cc1c[nH]c2ccccc12)NC(=O)[C@H](Cc1ccccc1)NC(=O)[C@H](Cc1ccccc1)NC(=O)[C@@H](N)CCCN=C(N)N)C(N)=O (H-RFFWLM-NH2) |  | 2.7 | 0.97 µM | 6 | 0.1 | 5.88 | 6.06 |  | 20.3 | 
6 | 0.36 µM | 4.2 µM | CSCC[C@H](NC(=O)[C@H](CC(C)C)NC(=O)CNC(=O)[C@H](Cc1c[nH]c2ccccc12)NC(=O)[C@H](Cc1ccccc1)NC(=O)[C@@H](N)CCCN=C(N)N)C(N)=O (H-RFWGLM-NH2) |  |  |  |  | 0.5 | 6.44 | 5.38 | 0.9 | 4.2 | Activity [10]: 0.5
7 | 0.25 µM | 6.6 µM | CSCC[C@H](NC(=O)[C@H](CC(C)C)NC(=O)CNC(=O)[C@H](Cc1ccccc1)NC(=O)[C@H](Cc1c[nH]c2ccccc12)NC(=O)[C@@H](N)CCCN=C(N)N)C(N)=O (H-RWFGLM-NH2) |  | 0.9 | 2.7 µM | 5.56 | 0.7 | 6.6 | 5.18 | 0.9 | 2.8 | 
